An excerpt weighted towards active compounds, which were near 2.3% of everything screened.
PP5 primary = PP5 (human) phosphatase inhibition; AID 1987; inhibition, % at 6.7 µM; purified PP5c, OMFP substrate fluorescence; 0.18% of 320,000 active; P53041;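 active = inhibition above the campaign's mean inhibition across all tested compounds plus 3 SD, cut at about 9.5% in these data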;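 also: 0% = DMSO only and 100% = 100 µM cantharidin control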
UCH37 inh = human UCH37 deubiquitinating enzyme inhibition | purified proteasome/UCH37, Ub-AMC cleavage fluorescence | inhibition, % (concentration not given with the values) | 0.33% of 330,000 active | AID 588478;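 active = mean inhibition over replicate wells above about 20%, limit read from the data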;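 also: 0% = compound-free wells with enzyme and 100% = wells lacking proteasome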
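System: Proteasome-associated human UCH37 deubiquitinase; Input: 0.15 nM proteasome in added enzyme buffer; Also added: Ub-AMC substrate from 1 µM stock; Incubation: 30 min compound-proteasome preincubation then 25 min substrate reaction, room temperature; Detection: fluorescence, ex 355 nm, em 460 nm; Read-out: % inhibition of Ub-AMC cleavage fluorescence; Benchmarks: no-proteasome and no-compound wells.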
UBC13 inh = blocks human UBC13 polyubiquitin chain formation; P61088; TR-FRET; inhibition, % at 20 µM; 0.47% of 330,000 active; in the data active = inhibition above about 45%, passing the limit was not always enough; inconclusive = no clear call, values can overlap the other calls
Target sequence (P61088 whole entry, looked up): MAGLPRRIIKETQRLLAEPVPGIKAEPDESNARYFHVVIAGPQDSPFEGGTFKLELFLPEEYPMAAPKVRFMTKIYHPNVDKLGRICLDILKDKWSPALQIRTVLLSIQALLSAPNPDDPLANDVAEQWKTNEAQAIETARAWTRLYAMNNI
CTSL1 counter = counter-screen for PFM18AAP inhibitors: inhibitors of F. hepatica cathepsin L1; recombinant F. hepatica cathepsin L1, Z-Leu-Arg-MCA fluorescence; inhibition, % at 5.96 µM; 0.49% of 300,000 active; AID 1906;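 active = inhibition above the mean of all tested compounds plus 3 SD, set per screening campaign, cut at about 17% in these data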;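 also: 0% = plate median of test compound wells and 100% = 1 µM Z-Phe-Ala-diazomethylketone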
PP1 inh = PP1-alpha (human) inhibition in PP5 counter-screen. purified PP1alpha, OMFP fluorescence. inhibition, % at 6.7 µM. 0.9% of 320,000 active;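 active = inhibition above the mean inhibition of all tested compounds plus 3 SD, computed separately for each screening campaign, cut at about 15% in these data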
PREPL inhibitor = human PREPL enzyme inhibition | Q4J6C6 | recombinant PREPL, fluorescence polarization activity-based probe | inhibition, % at 5.96 µM | 0.68% of 320,000 active; in the data active = inhibition above about 43%;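 also: 0% = enzyme with DMSO and 100% = wells lacking enzyme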
Casp3 UBC13 ctr = inhibits human caspase-3 in UBC13 counter-screen. shares compounds with UBC13 inh. Recombinant caspase-3, Caspase-Glo 3/7 luminescence, 60 min. inhibition, % at 20 µM. 4% of 1,400 active;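 active = mean inhibition across replicates above about 26%, limit read from the data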;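 also: plate controls were DMSO with caspase-3 for no effect and DMSO wells lacking enzyme for full effect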
Target sequence (P42574 whole entry, looked up): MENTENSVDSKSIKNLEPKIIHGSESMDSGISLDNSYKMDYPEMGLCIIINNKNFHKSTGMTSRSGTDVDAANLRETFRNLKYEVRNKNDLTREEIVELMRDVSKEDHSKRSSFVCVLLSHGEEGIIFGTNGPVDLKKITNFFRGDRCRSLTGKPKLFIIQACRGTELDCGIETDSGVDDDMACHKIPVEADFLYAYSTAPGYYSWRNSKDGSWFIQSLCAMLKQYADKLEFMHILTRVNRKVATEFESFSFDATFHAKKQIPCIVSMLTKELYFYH
UBC13 conf = confirmation of human UBC13 polyubiquitin inhibitors; shares compounds with UBC13 inh; UBC13 polyubiquitination, TR-FRET, biochemical; inhibition, % at 10 µM; 68% of 1,400 active; AID 488859; in the data active = inhibition above about 45%; inconclusive = no clear call, values can overlap the other calls
* hit, by the source's call; ? = inconclusive; nt = no result given.

SMILES | PP5 primary | UCH37 inh | UBC13 inh | CTSL1 counter | PP1 inh | PREPL inhibitor | Casp3 UBC13 ctr | UBC13 conf
O=C(NN=C1CCCc2c1[nH]c1ccc(Cl)cc21)c1ccncc1 | nt | 4 | nt | nt | nt | nt | nt | nt
CCC(CC)C(=O)Nc1cccc(C(C)=NNC(=O)c2ccc(C)s2)c1 | nt | -7 | nt | nt | nt | nt | nt | nt
COc1cccc(C(=O)NN=Cc2ccc(OC3CSC3)cc2)c1 | nt | 1 | nt | nt | nt | nt | nt | nt
COc1ccc(NC(=O)CC(C)=NNC(=O)C(=O)Nc2cccc(Cl)c2C)c(OC)c1 | nt | -1 | nt | nt | nt | nt | nt | nt
Nc1nc(SCC(=O)c2cccs2)n[nH]1 | -2 | 0 | 0 | -1 | -11 | 5 | nt | nt
NS(=O)(=O)c1ccc(NN=Cc2ccc(O)cc2O)c([N+](=O)[O-])c1 | nt | 5 | nt | nt | nt | nt | nt | nt
COc1cc(CN2CCCC(C(=O)Nc3ccccc3Oc3cccnc3)C2)ccc1F (stereo not drawn) | 0 | 2 | -2 | 4 | 4 | 21 | nt | nt
CC(C)(C)c1cc(C(=O)N/N=C/c2ccccn2)n[nH]1 | 0 | nt | 62* | 3 | -4 | 3 | -2 | -10
CN(C)CCNC=C(C(=O)Nc1ccc(Cl)cc1Cl)C(=O)Nc1ccc(Cl)cc1Cl | 2 | 0 | 56* | 2 | -2 | 8 | -2 | 80*
O=C(Nc1ccc(-c2nc3ccc(NC(=O)c4cccs4)cc3[nH]2)cc1)c1cccs1 | 0 | -62 | 41 | 7 | 8 | 11 | nt | nt
CCC1(C)NC(=O)N(N=Cc2ccc(C)s2)C1=O (stereo not drawn) | nt | 3 | nt | nt | nt | nt | nt | nt
CCOC(=O)C1=c2c(=Cc3ccncc3)c(N)c(C(=O)OC)n2C(=O)C(c2ccncc2)S1 (stereo not drawn) | nt | 4 | nt | nt | nt | nt | nt | nt
CCOC(=O)C1=C(COC(=O)c2nc(Cl)ccc2Cl)NC(=O)NC1C (stereo not drawn) | nt | 0 | 10 | nt | nt | nt | nt | nt
CNC[C@@H](CC1CCCCC1)NC[C@H](CC(C)C)NCCc1cccc(C(F)(F)F)c1 | 2 | 0 | 92* | -1 | 13 | 10 | -1 | 80*
O=C(CC1SC(=O)NC1=O)Oc1ccc(C=NNC(=O)c2ccccc2O)cc1 (stereo not drawn) | nt | 7 | nt | nt | nt | nt | nt | nt
O=C1OCCN1C(=O)[C@H]1[C@H](c2ccc(Cl)cc2)C(c2cccc(Cl)c2)=NN1c1ccccc1 | 3 | -81 | 50* | 0 | 1 | 4 | -2 | ?
CCNC(=S)NN=Cc1ccc(F)cc1 | nt | 5 | nt | nt | nt | nt | nt | nt
Cc1cccc(CSCCNC(=S)Nc2ccccc2)c1 | 1 | 5 | 48* | 1 | 1 | -4 | 6 | 10
CCCCCCCCCCCCCCCC(O)C(N)CO (stereo not drawn) | -4 | 5 | 111* | -1 | 4 | 7 | 2 | 101*
Cn1c(SCC(=O)NCc2ccccc2)ncc(C(=O)Nc2ccccc2)c1=O | -1 | -20 | 63* | 0 | 2 | 7 | 96* | 62*
COC1OC(COC(=O)c2ccccc2)C(OC(=O)c2ccccc2)C1OC(=O)c1ccccc1 (stereo not drawn) | 1 | 1 | -9 | -2 | 2 | -4 | nt | nt
CCOC(=O)Cc1csc(NN=Cc2cccc([N+](=O)[O-])c2)n1 | nt | 4 | nt | nt | nt | nt | nt | nt
CCCCOc1ccc(-c2cnc3ccccc3n2)cc1 | 0 | -11 | 54* | -1 | 2 | -8 | 93* | ?
CC(C)(C)c1ccc(C=NNC(=O)C2CCCC2)cc1 | nt | -2 | nt | nt | nt | nt | nt | nt
Cc1sc2ncnc(N)c2c1C | -1 | 3 | 61* | 0 | 2 | -18 | -7 | 49*
SMILES | PP5 primary | UCH37 inh | UBC13 inh | CTSL1 counter | PP1 inh | PREPL inhibitor | Casp3 UBC13 ctr | UBC13 conf
NC(=S)N=Nc1c(O)n(CCCl)c2ccccc12 | 2 | 3 | 90* | 2 | 6 | -1 | -4 | 85*
CCNC(C(=O)c1c[nH]c2c(CC)cccc12)c1ccccc1 (stereo not drawn) | -1 | 1 | 50* | -1 | 5 | -24 | -1 | 64*
COc1cc(C=NNC(=O)c2cccnc2)ccc1OS(=O)(=O)c1ccc(F)cc1 | nt | 3 | nt | nt | nt | nt | nt | nt
CC(=NNC(=O)c1nnn(-c2nonc2N)c1CSc1ccccc1)c1ccc2c(c1)OCO2 | nt | -4 | nt | nt | nt | nt | nt | nt
CCN1CCN(Cc2ccc(NC(=O)c3cc(NC(=O)c4cc(-c5ccc(OC)cc5)n[nH]4)cc(OC)c3)cc2C(F)(F)F)CC1 | 4 | 2 | 61* | 0 | 11 | -10 | 2 | 44
COc1ccc(C=NNc2ccccn2)cc1O | nt | 14 | nt | nt | nt | nt | nt | nt

Screening results as filed in PubChem BioAssay.
